Publication PMC5862033 (Molecular psychiatry, 2017)

Experiments:
[1] = statement in discussion, no reference given; cited from earlier work
[2] = d5 OT pharmacokinetics in plasma and CSF after IN and IV administration; assay type: in vivo, rhesus monkeys (Macaca Mulatta); details: for Drug targeting efficiency percentage (DTE%), single monkey: 80 IU d5 OT IN vs IV, AUC0-60 min, individual monkey
Procedure, shortened: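 Rhesus monkeys sedated IM: ketamine (10 mg/kg), dexdomitor (0.01 mg/kg), glycopyrrolate 0.01 mg/kg i.m.; 80 IU deuterated test compound given IN or IV (1 mL normal saline, leg vein), IN saline control, counterbalanced weekly sessions. Blood and CSF drawn pre-dose and 10–60 min. Samples acetonitrile-precipitated, SPE-cleaned at pH 3.0, LC-MS/MS. Non-compartmental AUC0–60, Cmax, Tmax; bioavailability and DTE from AUC ratios.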

[3] = used as correction in blood contamination formula; cited from earlier work
[4] = study did not use labelled OT; cited from earlier work

Molecule: atosiban
- Passage of the BBB [1]: does not pass the BBB

Molecule: d5-oxytocin [d5 OT]
- Drug targeting efficiency percentage (DTE%), single monkey ([2]; first of 4 values listed): 33.6%
- Drug targeting efficiency percentage (DTE%), single monkey ([2]; second of 4 values listed): 50.5%
- Drug targeting efficiency percentage (DTE%), single monkey ([2]; third of 4 values listed): 154.6%
- Bioavailability post IN administration for plasma and CSF ([2]; 100 x (AUC IN/AUC IV), 80 IU d5 OT, plasma and CSF, values only in words): similar, albeit low

Molecule: CC[C@H](C)[C@@H]1NC(=O)[C@H](Cc2ccc(O)cc2)NC(=O)[C@@H](N)CSSC[C@@H](C(=O)N2CCC[C@H]2C(=O)N[C@@H](CC(C)C)C(=O)NCC(N)=O)NC(=O)[C@H](CC(N)=O)NC(=O)[C@H](CCC(N)=O)NC1=O [OT, Oxytocin]
- Fraction of OT that is not protein bound [3]: 0.7
- Fraction of OT crossing the BBB [4]: ~ .002%
